Assay results published in PMC3517082 (Molecular nutrition & food research, 2011).
“Also recorded” adds a separate entry of the source. Like-named read-outs stand apart in the source and are kept apart here.

Columns and labels:
TrxR [1] = details: 50 μM 4-HNE for 6 hr, HeLa cells; cited from earlier work
NF-κB [2] = details: cited from earlier work
[3] = cited from earlier work
GSH [4] = details: human endothelial cells, pretreatment; cited from earlier work
[5] = test system: human endothelial HMEC-1 cells; details: 12.5 μM acrolein; cited from earlier work
Trx1 = details: cited from earlier work
Trx2 = details: cited from earlier work
[6] = test system: human endothelial HMEC-1 cells; experiment: Protection of human endothelial cells from acrolein toxicity / cell death; assay type: cell-based
TrxR [7] = experiment: TrxR specific activity in normal human bronchial epithelial cells; assay type: cell-based; details: BEAS-2B cells, 2.5 μM acrolein, 30 min
Procedure, shortened: (§1)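 BEAS-2B normal human bronchial epithelial cells exposed to acrolein for 30 min, with vehicle-alone cultures as controls. Specific activity of TrxR, glutathione reductase (GSSG-R) and GAPDH determined by enzymatic assay. Significance (P < 0.01) judged against vehicle-treated cells.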

[8] = biological target: glutathione reductase (GSSG-R) (Homo sapiens, UniProt P00390); experiment: Glutathione reductase specific activity in BEAS-2B cells; assay type: cell-based; details: bronchial cells (BEAS-2B), 30 min
Procedure, shortened: as §1

[9] = biological target: glyceraldehyde-3-phosphate dehydrogenase (GAPDH) (Homo sapiens, UniProt P04406); experiment: GAPDH specific activity in BEAS-2B cells; assay type: cell-based; details: 30 min acrolein
Procedure, shortened: as §1

GSH [10] = experiment: GSH levels in human endothelial cells; assay type: cell-based; details: HMEC-1 cells, acrolein 30 min, recovery 1 or 2 h
ASK1 bound to Trx1 = ASK1 bound to Trx1 (Homo sapiens, UniProt P10599); experiment: Immunoprecipitation of ASK1 bound to Trx1 in HMEC-1 cells; assay type: cell-based; details: acrolein 30 min
p38 = p38 phosphorylation western blot in HMEC-1 cells; assay type: cell-based, human
Procedure, shortened: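 HMEC-1 cells treated with acrolein, with anisomycin (200 ng/ml) as a known activator and untreated cells as controls. Western blots probed with anti-phospho-p38 (Thr180/Tyr182) and anti-p38α for total p38α. 3–5 independent treatments per condition, compared against untreated control.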

JNK = JNK phosphorylation western blot in HMEC-1 cells; assay type: cell-based, human
Procedure, shortened: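 HMEC-1 endothelial cells given acrolein; anisomycin at 200 ng/ml served as positive activator, and untreated cells as reference. Immunoblots probed for phospho-JNK (Thr183/Tyr185) and with anti-pan-JNK for total JNK. n = 3–5 independent treatments for each condition.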

TrxR [11] = details: A549 cells, cited from earlier work
TrxR [12] = details: 25 μM acrolein for 30 min, human umbilical vein endothelial cells; cited from earlier work
TrxR [13] = details: BEAS-2B cells, cited from earlier work
Purified TrxR = details: 1 μM acrolein; cited from earlier work
glutathione reductase = details: 25 μM acrolein, 30 min, human umbilical vein endothelial cells; cited from earlier work
glutathione peroxidase = details: 25 μM acrolein, 30 min, human umbilical vein endothelial cells; cited from earlier work
superoxide dismutase = details: 25 μM acrolein, 30 min, human umbilical vein endothelial cells; cited from earlier work
catalase = details: 25 μM acrolein, 30 min, human umbilical vein endothelial cells; cited from earlier work
Human endothelial cells = details: 30 min; cited from earlier work
[14] = depending on the cell type; cited from earlier work
Trx = details: cited from earlier work
Prx1 = details: acrolein-treated human bronchial cells; cited from earlier work
Prx3 = details: acrolein-treated human bronchial cells; cited from earlier work
AP-1 = details: A549 cells, reporter construct; cited from earlier work
NF-κB [15] = details: A549 cells; cited from earlier work
NF-κB [16] = details: bovine endothelial cells; cited from earlier work
[17] = human endothelial cells, limited experiments
[18] = 5 μM acrolein, human endothelial and bronchial epithelial cells

Sequence of glutathione reductase (GSSG-R) (P00390 44-522): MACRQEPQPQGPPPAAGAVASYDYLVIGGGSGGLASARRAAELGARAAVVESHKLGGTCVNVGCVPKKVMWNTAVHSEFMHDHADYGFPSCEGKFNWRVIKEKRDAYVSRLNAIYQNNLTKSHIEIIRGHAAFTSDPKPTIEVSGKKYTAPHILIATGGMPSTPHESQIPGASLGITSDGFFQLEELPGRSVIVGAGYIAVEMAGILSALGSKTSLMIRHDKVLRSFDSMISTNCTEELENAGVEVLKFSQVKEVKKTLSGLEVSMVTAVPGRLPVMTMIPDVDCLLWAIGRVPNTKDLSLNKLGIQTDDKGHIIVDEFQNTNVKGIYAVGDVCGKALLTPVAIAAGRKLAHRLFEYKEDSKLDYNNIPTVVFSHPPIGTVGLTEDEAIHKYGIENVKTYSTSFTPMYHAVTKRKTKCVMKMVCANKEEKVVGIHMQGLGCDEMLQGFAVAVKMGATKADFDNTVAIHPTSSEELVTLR
Sequence of ASK1 bound to Trx1 (P10599 2-105 limits assumed): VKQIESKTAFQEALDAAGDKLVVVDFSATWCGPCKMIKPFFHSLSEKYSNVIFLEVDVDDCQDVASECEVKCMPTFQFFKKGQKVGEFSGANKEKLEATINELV
Sequence of glyceraldehyde-3-phosphate dehydrogenase (GAPDH) (P04406 whole entry): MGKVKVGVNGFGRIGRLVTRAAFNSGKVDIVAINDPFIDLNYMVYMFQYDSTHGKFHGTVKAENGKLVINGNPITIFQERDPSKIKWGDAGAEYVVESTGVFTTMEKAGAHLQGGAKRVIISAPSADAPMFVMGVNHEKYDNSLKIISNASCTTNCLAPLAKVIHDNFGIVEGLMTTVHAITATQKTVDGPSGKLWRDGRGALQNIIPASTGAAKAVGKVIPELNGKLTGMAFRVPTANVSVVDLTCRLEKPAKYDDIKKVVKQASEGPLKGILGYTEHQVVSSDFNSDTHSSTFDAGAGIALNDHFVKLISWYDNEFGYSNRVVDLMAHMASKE

## CCCCCC(O)/C=C/C=O (stereo not drawn) [4-HNE, 4-hydroxynonenal]
TrxR [1]
  inhibition of TrxR activity: ca. 60%

## O=C/C=C/c1ccccc1 [Cinnamaldehyde]
NF-κB [2]
  effect on NF-κB activity: blocks NF-κB activity

## N[C@@H](CCC(=O)N[C@@H](CS)C(=O)NCC(=O)O)C(=O)O [GSH, reduced glutathione]
[3]
  pKa of thiol: 8.8

## CCOC(=O)CNC(=O)[C@H](CS)NC(=O)CC[C@H](N)C(=O)O [GSH-monoethyl ester]
GSH [4]
  increase in GSH levels: 64%
[5]
  protection of cells from acrolein: only a minor protection

## CC(=O)N[C@@H](CS)C(=O)O [NAC, N-acetylcysteine, reference compound]
Trx1; human endothelial cells, 2 hr pretreatment
  protection of Trx1 redox state from acrolein: partially protects
Trx2; [17]
  protection of Trx2 from acrolein: did not protect
GSH [4]
  increase in GSH levels: 31%

## C[S+]([O-])c1ccc(-c2nc(-c3ccncc3)c(-c3ccc(F)cc3)[nH]2)cc1 (stereo not drawn) [SB203580]
[6]; HMEC-1 cells, SB203580 10 μM 2 hr pretreatment, 5 and 12.5 μM acrolein 30 min, 14 hr in fresh medium
  protection from acrolein toxicity (Fig. 7): decreases acrolein toxicity; also recorded: protects

## Oc1c2ccccc2c2c3c(cccc13)N=N2 [SP600125]
[6]; human endothelial HMEC-1 cells, inhibitor alone
  effect on cell death by itself: increases cell death

## C=CC=O [acrolein, Prop-2-enal]
TrxR [7]
  effect on TrxR activity (Fig. 2): markedly inhibits
[8]; 12.5 μM acrolein
  inhibition of glutathione reductase activity (Fig. 2): ca. 40%
[8]; 2.5 or 5 μM acrolein
  effect on glutathione reductase activity (Fig. 2): not inhibited
[9]
  effect on cellular activity of glyceraldehyde phosphate dehydrogenase (Fig. 2): not significantly affected
GSH [10]
  recovery of GSH levels once acrolein is removed (Fig. 3): recover quickly
ASK1 bound to Trx1
  ASK1 bound to Trx1 (IP, Fig. 4): causes dissociation of ASK1 from Trx1
p38
  phosphorylation of p38 (Fig. 5): causes phosphorylation of p38
JNK
  phosphorylation of JNK (Fig. 6): causes phosphorylation of JNK
TrxR [11]; 50-75 μM acrolein for 30 min
  inhibition of TrxR activity: ca. 65%
TrxR [11]; 2-4 hr after acrolein removal
  TrxR activity recovered after acrolein removal: 70-100%
TrxR [12]
  inhibition of TrxR activity: 88%
TrxR [13]; 1 μM acrolein
  effect on TrxR activity at 1 μM: significant inhibition
TrxR [13]; 4 hr after acrolein removal
  recovery of TrxR activity after acrolein removal: does not recover
TrxR [13]
  acrolein concentration that strongly inhibits TrxR activity: ≥ 2.5 µM
Purified TrxR
  irreversible inhibition of purified TrxR: 80%
Glutathione reductase
  effect on glutathione reductase: not inhibited; also recorded: unaffected
Glutathione peroxidase
  effect on glutathione peroxidase: not inhibited; also recorded: unaffected
Superoxide dismutase
  effect on superoxide dismutase: not inhibited; also recorded: unaffected
catalase
  effect on catalase: not inhibited
Human endothelial cells
  cytotoxic concentration: ≥ 5 µM
[14]
  toxicity relative to formaldehyde: 10-200 times
Trx; A549 cancer cells
  concentration for maximal inhibition of Trx activity: ≥ 15 µM
Trx; A549 cells, 4 hr after acrolein removed
  recovery of Trx activity after acrolein removal: partial recovery
Trx1; [18]
  effect on reduced form of Trx1 (redox blot): eliminate the reduced forms
Trx1; human endothelial cells, 4-hr acrolein-free period
  recovery of Trx1 redox state after acrolein removal: modest recovery
Trx2; [18]
  effect on reduced form of Trx2 (redox blot): eliminate the reduced forms
Trx2; [17]
  redox recovery of Trx2 after acrolein removal: not observed
Prx1
  oxidation of Prx1 to dimers: near complete oxidation
Prx3
  oxidation of Prx3 to dimers: near complete oxidation
AP-1
  effect on AP-1 DNA binding and activity: decreases AP-1 binding to DNA and AP-1 activity
NF-κB [15]
  effect on NF-κB binding and activity: blocks both the binding and activity of NF-κB
NF-κB [16]
  effect on NF-κB DNA binding: blocks NF-κB DNA binding
